Assay [1] is described as follows: Inhibition of hedgehog signaling pathway-mediated GLI1 mRNA expression in mouse C3H10T1/2 cells assessed as residual activity at 5 uM after 24 hrs by RT-PCR analysis relative to 20alpha-hydroxycholesterol/22(S)-hydroxycholesterol. In kind it is cell-based. Particulars: C3H 10T1/2. The procedure, abridged: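 C3H10T1/2 cells co-treated with analogue and the oxysterol Hh activators 20α-hydroxycholesterol plus 22(S)-hydroxycholesterol (5 μM each) for 24 h. Gli1 mRNA measured by qPCR as % of OHC-only control (100%). Analogue at 5 μM, or at 0.5 μM where stated.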

Assay [2] concerns the target T1, Vitamin D3 receptor (Mus musculus) (UniProt P48281).
T1 sequence (whole entry): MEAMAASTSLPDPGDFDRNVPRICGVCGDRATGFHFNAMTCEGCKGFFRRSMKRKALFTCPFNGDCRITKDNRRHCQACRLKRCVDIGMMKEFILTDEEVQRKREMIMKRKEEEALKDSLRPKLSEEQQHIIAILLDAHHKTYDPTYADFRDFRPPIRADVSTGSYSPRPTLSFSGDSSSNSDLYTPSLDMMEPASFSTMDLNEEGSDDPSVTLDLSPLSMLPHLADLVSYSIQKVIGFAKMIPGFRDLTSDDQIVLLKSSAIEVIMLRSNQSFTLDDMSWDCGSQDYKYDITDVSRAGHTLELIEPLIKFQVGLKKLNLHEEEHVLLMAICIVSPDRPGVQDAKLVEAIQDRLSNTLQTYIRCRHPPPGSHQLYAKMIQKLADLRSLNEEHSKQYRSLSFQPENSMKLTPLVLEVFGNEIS
The experiment in a line: Activation of VDR in mouse C3H10T1/2 cells assessed as upregulation of CYP24A1 mRNA expression at 5 uM after 24 hrs by RT-PCR analysis relative to DMSO-treated control. In kind it is cell-based. Particulars: C3H 10T1/2. The procedure, abridged: (§1)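 Cyp24A1 mRNA read by qPCR after 24 h exposure at 5 μM. Up-regulation normalized to DMSO control, set to 1.0.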

Assay [3] addresses T1, Vitamin D3 receptor (Mus musculus). The experiment in a line: Activation of VDR in mouse ASZ001 cells assessed as upregulation of CYP24A1 mRNA expression at 5 uM after 24 hrs by RT-PCR analysis relative to DMSO-treated control. It is filed as cell-based. The gist of the method: as §1
Assay [4] concerns the target T2, Vitamin D3 receptor (Homo sapiens) (UniProt P11473).
T2 sequence (whole entry): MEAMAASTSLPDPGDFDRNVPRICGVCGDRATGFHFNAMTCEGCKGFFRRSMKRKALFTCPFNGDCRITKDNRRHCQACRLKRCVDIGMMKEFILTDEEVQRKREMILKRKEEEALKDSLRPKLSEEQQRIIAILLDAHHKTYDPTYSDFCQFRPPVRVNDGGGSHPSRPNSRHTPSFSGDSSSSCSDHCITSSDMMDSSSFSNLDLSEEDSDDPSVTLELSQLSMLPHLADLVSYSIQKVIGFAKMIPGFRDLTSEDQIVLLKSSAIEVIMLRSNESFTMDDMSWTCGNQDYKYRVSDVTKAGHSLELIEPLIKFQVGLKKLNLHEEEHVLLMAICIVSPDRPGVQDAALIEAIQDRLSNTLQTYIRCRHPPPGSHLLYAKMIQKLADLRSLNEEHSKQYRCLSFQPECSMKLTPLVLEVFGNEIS
Put plainly: Competitive binding affinity to full length human VDR by fluorescence polarization assay. The gist of the method:
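Fluorescence polarization competition against a tight-binding fluorescent ligand on full-length human VDR. Tested at up to 100 μM, with calcitriol as positive control. At least two separate experiments.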
(In general: In fluorescence polarisation assays a small probe gives low polarisation when free and higher when bound to something large.)

Assay [5] has as its target T2, Vitamin D3 receptor (Homo sapiens). Put plainly: Activation of VDR in human DaOY cells assessed as upregulation of CYP24A1 mRNA expression at 5 uM after 24 hrs by RT-PCR analysis relative to DMSO-treated control. It is filed as cell-based. The gist of the method:
as §1

A short description of assay [6]: Inhibition of hedgehog signaling pathway-mediated GLI1 mRNA expression in human DaOY cells after 24 hrs by RT-PCR analysis. In kind it is cell-based. The gist of the method: (§2)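 ASZ001 (murine BCC) or DAOY (human medulloblastoma) cells given analogue at a range of concentrations. Gli1 and Ptch mRNA quantified by qPCR. IC50 given as mean ± SEM of at least two experiments in triplicate.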

Assay [7] in a line: Inhibition of hedgehog signaling pathway-mediated GLI1 mRNA expression in mouse ASZ001 cells after 24 hrs by RT-PCR analysis. It is filed as cell-based. Particulars: ASZ001, 24 h. The procedure, abridged:
as §2

A short description of assay [8]: Inhibition of hedgehog signaling pathway-mediated PTCH mRNA expression in mouse C3H10T1/2 cells after 24 hrs by RT-PCR analysis. It is filed as cell-based. Conditions: C3H 10T1/2, 24 h. The procedure, abridged: (§3)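 OHC-stimulated C3H10T1/2 cells (20α- and 22(S)-hydroxycholesterol, 5 μM each) given analogue at a range of concentrations. Gli1 and Ptch mRNA quantified by qPCR. IC50 given as mean ± SEM of at least two experiments run in triplicate.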

Assay [9] in a line: Inhibition of hedgehog signaling pathway-mediated PTCH mRNA expression in human DaOY cells after 24 hrs by RT-PCR analysis. In kind it is cell-based. The procedure, abridged: as §2
Assay [10] is described as follows: Inhibition of hedgehog signaling pathway-mediated GLI1 mRNA expression in mouse C3H10T1/2 cells after 24 hrs by RT-PCR analysis. It is filed as cell-based. Particulars: for inhibition: C3H 10T1/2; for pIC50: C3H 10T1/2, 24 h. The procedure, abridged:
as §3

pIC50: −log10 of the molar value.

Turning to `CC(C)CCC[C@@H](C)[C@H]1CC[C@H]2[C@@H](OC(=O)c3ccc4ccccc4c3)CCC[C@]12C`, the Activity in assay [1] came to 77.4%. In addition, the fold change (FC) in [2] amounted to 3.

In the case of `CC(C)CCC[C@@H](C)[C@H]1CC[C@H]2[C@@H](OC(=O)c3ccsc3)CCC[C@]12C`, the Activity in assay [1] was determined as 109%. Further, the fold change (FC) in [2] worked out at 1.3.

Take `CC(C)CCC[C@@H](C)[C@H]1CC[C@H]2[C@@H](OC(=O)c3ccco3)CCC[C@]12C`: the Activity in [1] was 95%. Besides, the fold change (FC) in assay [2] came out at 1.7.

In the case of `CC(C)CCC[C@@H](C)[C@H]1CC[C@H]2[C@@H](OC(=O)c3ccc4cc(O)ccc4c3)CCC[C@]12C`, the Activity in assay [1] worked out at 91.9%. In [2], the fold change (FC) was 0.8.

As for `CC(C)CCC[C@@H](C)[C@H]1CC[C@H]2[C@@H](OC(=O)c3cc4ccccc4[nH]3)CCC[C@]12C`, the Activity in assay [1] was 84.5%. In addition, in assay [2], the fold change (FC) was 2.7.

In the case of `CC(C)CCC[C@@H](C)[C@H]1CC[C@H]2[C@@H](OC(=O)c3ccc(Cl)cc3)CCC[C@]12C`, the Activity in assay [1] was found to be 77.7%. The fold change (FC) in assay [2] amounted to 0.8.

With `CC(C)CCC[C@@H](C)[C@H]1CC[C@H]2[C@@H](OC(=O)c3cc(O)c(O)c(O)c3)CCC[C@]12C`, the fold change (FC) was found to be 1.3 in assay [3], 1 in assay [5] and 11 in assay [2]. The Activity in [4] was above 100 µM; in assay [1], 5.1%. The negative logarithm of the IC50 (pIC50) – broadly, the IC50 on a negative log10 scale, so that one unit is a factor of ten – in assay [6] is 5.04; in [7], 5.09; in assay [8], 5.89; in assay [9], below 5.00; in [10], 5.96. For the same molecule, the inhibition result in assay [10] was “Dose-dependent effect”.

For the molecule `COc1ccc(C(=O)O[C@H]2CCC[C@]3(C)[C@@H]([C@H](C)CCCC(C)C)CC[C@@H]23)cc1`, the Activity in assay [1] was 113%. Further, the fold change (FC) in assay [2] was 0.9.

In the case of `CC(C)CCC[C@@H](C)[C@H]1CC[C@H]2[C@@H](OC(=O)c3cc(O)cc(O)c3)CCC[C@]12C`, the fold change (FC) came to 3.6 in [3], 0.3 in assay [5] and 19 in assay [2]. The Activity was above 100 µM in assay [4] and 8.6% in [1]. For the same molecule, the pIC50 was 5.24 in [6]; 5.39 in assay [7]; 5.35 in [8]; below 5.00 in assay [9]; 5.74 in assay [10]. Moreover, the inhibition result in assay [10] is “Dose-dependent effect”.

On to `CC(C)CCC[C@@H](C)[C@H]1CC[C@H]2[C@@H](OC(=O)c3ccc(O)cc3)CCC[C@]12C`, for which the figures for the fold change (FC) in assay [3], in [5] and in assay [2] were 6.3, 1.5 and 18.8, respectively. Also, the Activity was above 100 µM in assay [4] and 2.4% in [1]. The pIC50 was below 5.00 in assay [6]; 5.18 in assay [7]; 5.48 in assay [8]; below 5.00 in assay [9]; 5.55 in assay [10]. Also, the inhibition entry in [10] is “Dose-dependent effect”.

For the molecule `CC(C)CCC[C@@H](C)[C@H]1CC[C@H]2[C@@H](OC(=O)c3cccnc3)CCC[C@]12C`, the Activity in assay [1] was found to be 20.7%. Also, the fold change (FC) in assay [2] is 17.1.

Regarding `CC(C)CCC[C@@H](C)[C@H]1CC[C@H]2[C@@H](OC(=O)c3cccc4cc(O)ccc34)CCC[C@]12C`, the Activity in assay [1] came out at 103%. Further, in [2], the fold change (FC) came to 4.7.

As for `CC(C)CCC[C@@H](C)[C@H]1CC[C@H]2[C@@H](O)CCC[C@]12C`, in assay [1], the Activity was 46.4%. Also, the fold change (FC) in [2] was 3.6.

As for `CC(C)CCC[C@@H](C)[C@H]1CC[C@H]2[C@@H](OC(=O)c3ccccc3O)CCC[C@]12C`, the Activity in assay [1] came out at 115%. In assay [2], the fold change (FC) worked out at 1.2.

On to `CC(C)CCC[C@@H](C)[C@H]1CC[C@H]2[C@@H](OC(=O)c3ccoc3)CCC[C@]12C`, for which the Activity in assay [1] turned out to be 91.5%. For the same molecule, in assay [2], the fold change (FC) came out at 2.2.

For the molecule `CC(C)CCC[C@@H](C)[C@H]1CC[C@H]2[C@@H](OC(=O)c3ccc(N(C)C)cc3)CCC[C@]12C`, in [1], the Activity amounted to 107%. For the same molecule, in assay [2], the fold change (FC) was 1.4.

Consider `CC(C)CCC[C@@H](C)[C@H]1CC[C@H]2[C@@H](OC(=O)c3ccccn3)CCC[C@]12C`, for which the fold change (FC) came out at 4.8 in [3], 1.1 in assay [5] and 57.1 in assay [2]. Also, the Activity in assay [4] was above 100 µM; in assay [1], 14.1%. The pIC50 is below 5.00 in [6]; 5.32 in [7]; 4.90 in assay [8]; below 5.00 in [9]; 5.33 in assay [10]. In addition, the inhibition result in assay [10] is “Dose-dependent effect”.

For the molecule `CC(C)CCC[C@@H](C)[C@H]1CC[C@H]2[C@@H](OC(=O)c3cccc4ccccc34)CCC[C@]12C`, the Activity in [1] came out at 82.3%. Further, the fold change (FC) in assay [2] amounted to 2.7.

Turning to `CC(C)CCC[C@@H](C)[C@H]1CC[C@H]2[C@@H](OC(=O)c3cccnc3O)CCC[C@]12C`, the Activity in assay [1] was found to be 23%. The fold change (FC) in [2] came out at 7.5.

Take `CC(C)CCC[C@@H](C)[C@H]1CC[C@H]2[C@@H](OC(=O)c3ccncc3)CCC[C@]12C`: the Activity in assay [1] turned out to be 51.1%. Moreover, the fold change (FC) in [2] came to 14.7.

As for `COc1ccccc1C(=O)O[C@H]1CCC[C@]2(C)[C@@H]([C@H](C)CCCC(C)C)CC[C@@H]12`, the Activity in assay [1] amounted to 98%. Moreover, the fold change (FC) in assay [2] worked out at 0.9.

For `CC(C)CCC[C@@H](C)[C@H]1CC[C@H]2[C@@H](OC(=O)c3cccc(N)c3)CCC[C@]12C`, the fold change (FC) in assay [3] is 2.5; in [5] it was 0.5; in assay [2] it was 24.3. In assay [1], the Activity was found to be 2.4%. Also, the negative logarithm of the IC50 (pIC50) in assay [6] is 5.04; in assay [7] it was 5.15; in assay [8], 5.60; in [9], below 5.00; in assay [10], 5.89. For the same molecule, the inhibition result in assay [10] was “Dose-dependent effect”.

In the case of `CC(C)CCC[C@@H](C)[C@H]1CC[C@H]2[C@@H](OC(=O)c3ccccc3Cl)CCC[C@]12C`, in assay [1], the Activity was determined as 109%. In assay [2], the fold change (FC) was determined as 0.9.

Regarding `CC(C)CCC[C@@H](C)[C@H]1CC[C@H]2[C@@H](OC(=O)c3ccc(N)cc3)CCC[C@]12C`, the figures for the fold change (FC) in assay [3], in assay [5] and in [2] were 2.1, 2.2 and 140, respectively. Moreover, the Activity is above 100 µM in [4] and 15.4% in assay [1]. The negative logarithm of the IC50 (pIC50) is below 5.00 in assay [6]; 5.28 in [7]; 5.54 in assay [8]; below 5.00 in [9]; 6.00 in assay [10]. Further, the inhibition result in assay [10] was “Dose-dependent effect”.

With `CC(C)CCC[C@@H](C)[C@H]1CC[C@H]2[C@@H](OC(=O)c3ncccc3O)CCC[C@]12C`, the Activity in assay [1] worked out at 36.5%. The fold change (FC) in assay [2] turned out to be 3.1.

Consider `CC(C)CCC[C@@H](C)[C@H]1CC[C@H]2[C@@H](OC(=O)c3cccs3)CCC[C@]12C`, for which the Activity in [1] stood at 109%. Further, in assay [2], the fold change (FC) was 1.6.

The record behind these values is ChEMBL document CHEMBL3259768, “Structure-activity relationships for vitamin D3-based aromatic a-ring analogues as hedgehog pathway inhibitors” (J Med Chem, 2014).
